Each structure is given as a SMILES string.

The source of these data is ChEMBL document CHEMBL3603801 (J Med Chem, 2015).

Data set [1] in a line: Volume of distribution at steady state in rat at 0.5 mg/kg, iv. The note with it: in vivo, read-out: Vdss. In kind it is ADME, organism-based.
Data set [2] can be described thus: Ratio of drug level in rat cerebrospinal fluid to plasma at 0.5 mg/kg, iv after 2 hrs. The note with it: cerebrospinal fluid and plasma. The format is ADME, organism-based, CSF/Plasma.
Data set [3] is described as follows: Ratio of drug level in rat brain to plasma at 0.5 mg/kg, iv after 0.5 hrs. In kind it is ADME, organism-based. The note with it: brain and plasma, read-out: BPR. Put shortly:
(§1)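 Rats given 0.5 mg/kg iv in 10% DMA + 10% Solutol HS15 + 80% saline, or for some compounds 10% DMA + 10% Solutol HS15 + 80% (30% (2-hydroxypropyl)-β-cyclodextrin in saline). Brain:plasma and CSF:plasma ratios taken at 0.5 and 2 h; quantification limit 1.00 ng/mL.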

Data set [4] can be described thus: Ratio of drug level in rat brain to plasma at 0.5 mg/kg, iv after 2 hrs. Particulars: brain and plasma, read-out: BPR. The format is ADME, organism-based. Put shortly:
as §1

Data set [5] can be described thus: Ratio of drug level in rat cerebrospinal fluid to plasma at 0.5 mg/kg, iv after 0.5 hrs. Particulars: cerebrospinal fluid and plasma. In kind it is ADME, organism-based, CSF/Plasma. Put shortly: as §1
The nature of data set [6]: Oral bioavailability in rat. The format is ADME, organism-based. The note with it: in vivo.
Data set [7] in a line: Apparent permeability across apical to basolateral side of human Caco2 cells. The format is ADME, cell-based. Particulars: Caco-2. The essentials: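 Caco-2 monolayer; apparent permeability measured in the apical-to-basolateral direction, with efflux ratio also reported.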
For orientation: Caco-2 monolayers are a common model of the intestinal barrier.

Regarding `N#Cc1cc(C#N)cc(-c2cc(-c3ccc(F)cn3)ncn2)c1`, the Vd in data set [1] is 3.3 L/kg. In addition, the results for the Kp at 2 h in data set [2] and in data set [4] were 0.07 and 8.2, respectively. The Kp at 0.5 h in data set [3] turned out to be 5.5; in data set [5], 0.04.

Broadly, the bioavailability is dose-corrected exposure relative to a reference, in per cent. One may read the Papp A→B as how fast a substance crosses the layer from the apical side. `N#Cc1cc(Cl)cc(-c2cc(-c3ccc(F)cn3)ncn2)c1`: the bioavailability in data set [6] amounted to 100%. Moreover, the Vd in data set [1] came out at 3.7 L/kg. Also, the Kp at 0.5 h amounted to 2.9 in data set [3] and 0.01 in data set [5]. Further, the Papp A→B in data set [7] is 13 ×10⁻⁶ cm/s. The Kp at 2 h in data set [4] is 2.7.

`N#Cc1ccc(-c2cc(-c3cc(Cl)cc(C#N)c3)ncn2)nc1`: the Vd in data set [1] is 4.9 L/kg. Besides, the Kp at 0.5 h amounted to 4.7 in data set [3] and 0.01 in data set [5]. Further, in data set [4], the Kp at 2 h worked out at 6.7.

As to `N#Cc1cc(Cl)cc(-c2cc(-c3ccccn3)ncn2)c1`, the Vd in data set [1] stood at 4.4 L/kg. The Kp at 0.5 h in data set [3] is 1.7; in data set [5], 0.01. In addition, in data set [4], the Kp at 2 h worked out at 1.9.

`Cc1cc(C#N)cc(-c2cc(-n3cccn3)ncn2)c1`: the Vd in data set [1] came out at 2.5 L/kg. The Kp at 2 h in data set [2] worked out at 0.01; in data set [4], 1.9. Besides, the Kp at 0.5 h worked out at 1.7 in data set [3] and 0.02 in data set [5].
